According to ChEMBL document CHEMBL3351398, “Discovery of a Potent and Selective DGAT1 Inhibitor with a Piperidinyl-oxy-cyclohexanecarboxylic Acid Moiety” (ACS Med Chem Lett, 2014):
Converted amounts (≈) assume the structure as drawn.

Columns and labels:
[1] = Drug level in adipose fat of C57BL/6 mouse at 10 mg/kg, po after 24 hrs; assay type: ADME, organism-based, Adipose tissue; design: dose 10 mg/kg, route oral; conditions: read-out: Drug uptake
Outline: (§1)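 Tissue distribution in C57BL/6 mice. A single oral dose of 10 mg/kg was given as a solution in EtOH/PEG400/water (10:50:40). Parent and its cis isomer were both measured, in μM, in plasma, liver, small intestine, adipose fat and skin at 3 h and 24 h.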

[2] = Drug level in liver of C57BL/6 mouse at 10 mg/kg, po after 3 hrs; assay type: ADME, organism-based; design: dose 10 mg/kg, route oral; conditions: read-out: Drug uptake; outline: as §1
[3] = target: T1, Sterol O-acyltransferase 1 (Homo sapiens, UniProt P35610); assay: Inhibition of human ACAT1
T1 sequence (P35610 whole entry): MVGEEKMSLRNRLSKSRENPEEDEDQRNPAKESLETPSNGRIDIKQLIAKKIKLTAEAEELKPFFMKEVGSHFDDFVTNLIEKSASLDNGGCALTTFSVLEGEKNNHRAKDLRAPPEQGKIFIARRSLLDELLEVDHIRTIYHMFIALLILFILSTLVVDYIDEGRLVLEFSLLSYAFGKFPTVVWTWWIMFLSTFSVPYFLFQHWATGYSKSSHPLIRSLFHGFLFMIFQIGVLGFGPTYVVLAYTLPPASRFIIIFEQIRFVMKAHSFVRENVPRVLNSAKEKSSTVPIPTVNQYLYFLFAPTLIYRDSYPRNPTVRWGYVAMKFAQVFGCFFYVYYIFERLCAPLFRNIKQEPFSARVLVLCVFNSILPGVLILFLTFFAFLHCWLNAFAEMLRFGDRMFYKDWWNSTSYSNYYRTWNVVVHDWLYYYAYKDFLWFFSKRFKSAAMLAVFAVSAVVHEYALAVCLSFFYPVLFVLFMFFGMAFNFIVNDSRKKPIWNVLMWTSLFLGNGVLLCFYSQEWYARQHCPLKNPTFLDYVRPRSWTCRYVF

[4] = Oral bioavailability in Beagle dog at 4 mg/kg; assay type: ADME, organism-based, Canis lupus familiaris; conditions: in vivo
Outline: (§2)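 Single-dose pharmacokinetics. Beagle dogs were dosed at 1 mg/kg iv as a solution in 30% captisol (pH 8) and at 4 mg/kg po in 0.5 methylcellulose.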

[5] = AUC in Beagle dog at 4 mg/kg, po; assay type: ADME, organism-based, Canis lupus familiaris; design: dose 4 mg/kg, route oral; conditions: plasma; outline: as §2
[6] = Solubility in PBS buffer at pH 2; assay type: physicochemical
Outline: (§3)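 High-throughput solubility test in PBS buffer at pH 2 and at pH 7. Free form and salt forms (TFA, formate, ammonium) were tested separately.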

Salmonella typhimurium [7] = assay: Induction of mutagenicity in Salmonella typhimurium TA1535 assessed as increase in number of revertants in absence of metabolic activation; assay type: toxicity, organism-based; conditions: salmonella enterica subsp. enterica serovar typhimurium
Outline: (§4)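 Microbial reverse-mutation (Ames) test in strains TA1535, TA98 and TA100, with and without metabolic activation. The concentration range was 30 to 5000 μg/plate. A positive call required a 2-fold or greater increase in revertants relative to the solvent control.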

[8] = Drug level in adipose fat of C57BL/6 mouse assessed as cis-4-((1-(5-(5-(trifluoromethyl)-1H-benzo[d]imidazol-2-yl)pyridin-2-yl)piperidin-4-yl)oxy)cyclohexanecarboxylic acid level at 10 mg/kg, po after 3 hrs; assay type: ADME, organism-based, Adipose tissue; design: dose 10 mg/kg, route oral; conditions: in vivo, read-out: Drug uptake; outline: as §1
[9] = Volume of distribution at steady state in Sprague-Dawley rat at 1 mg/kg, iv or 2 mg/kg, po; assay type: ADME, organism-based; conditions: in vivo, read-out: Vdss
Outline: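 Sprague–Dawley rats were dosed as a solution in EtOH/PEG400/water (10:50:40), 1 mg/kg iv and 2 mg/kg po. Pharmacokinetic parameters were derived from these dosings.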

[10] = target: T2, Diacylglycerol O-acyltransferase 1 (Mus musculus, UniProt Q9Z2A7); assay: Inhibition of mouse DGAT1
T2 sequence (Q9Z2A7 whole entry): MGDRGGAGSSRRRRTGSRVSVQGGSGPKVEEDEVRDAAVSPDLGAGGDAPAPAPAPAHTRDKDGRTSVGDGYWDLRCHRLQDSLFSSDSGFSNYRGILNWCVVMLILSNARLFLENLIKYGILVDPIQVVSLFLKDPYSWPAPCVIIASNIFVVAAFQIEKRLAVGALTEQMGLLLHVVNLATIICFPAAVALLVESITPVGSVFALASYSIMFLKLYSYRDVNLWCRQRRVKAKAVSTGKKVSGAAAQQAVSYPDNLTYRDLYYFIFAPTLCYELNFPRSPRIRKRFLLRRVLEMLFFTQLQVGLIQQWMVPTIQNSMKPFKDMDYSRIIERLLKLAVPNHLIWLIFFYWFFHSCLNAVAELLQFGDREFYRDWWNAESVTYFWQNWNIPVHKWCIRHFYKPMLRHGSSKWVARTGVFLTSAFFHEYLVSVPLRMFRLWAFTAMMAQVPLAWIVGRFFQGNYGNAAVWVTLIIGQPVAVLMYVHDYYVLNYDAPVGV

Liver = assay: Drug level in liver of C57BL/6 mouse assessed as cis-4-((1-(5-(5-(trifluoromethyl)-1H-benzo[d]imidazol-2-yl)pyridin-2-yl)piperidin-4-yl)oxy)cyclohexanecarboxylic acid level at 10 mg/kg, po after 24 hrs; assay type: ADME, organism-based; design: dose 10 mg/kg, route oral; conditions: in vivo, read-out: Drug uptake; outline: as §1
[11] = Drug level in plasma of C57BL/6 mouse at 10 mg/kg, po after 24 hrs; assay type: ADME, organism-based; design: dose 10 mg/kg, route oral; outline: as §1
Rattus norvegicus [12] = assay: Inhibition of plasma triglyceride accumulation in Sprague-Dawley rat at 1 mg/kg, po dosed 2 hrs before lipid challenge and measured at 18 hrs by lipid tolerance test; assay type: functional
Outline: (§5)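 Rat lipid tolerance test at oral doses of 1 and 3 mpk. Reduction of lipid excursion was normalized to a reference DGAT1 inhibitor given at 10 mpk, set as 100%. Plasma drug levels were the parent and its cis isomer combined, measured 4 h after oral dosing.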

[13] = Solubility in PBS buffer at pH 7; assay type: physicochemical; outline: as §3
Rattus norvegicus [14] = assay: Inhibition of plasma triglyceride accumulation in Sprague-Dawley rat at 3 mg/kg, po dosed 2 hrs before lipid challenge and measured at 18 hrs by lipid tolerance test; assay type: functional; outline: as §5
[15] = Drug level in adipose fat of C57BL/6 mouse at 10 mg/kg, po after 3 hrs; assay type: ADME, organism-based, Adipose tissue; design: dose 10 mg/kg, route oral; conditions: read-out: Drug uptake; outline: as §1
Salmonella typhimurium [16] = assay: Induction of mutagenicity in Salmonella typhimurium TA1535 assessed as increase in number of revertants in presence of metabolic activation; assay type: toxicity, organism-based; conditions: salmonella enterica subsp. enterica serovar typhimurium; outline: as §4
Adenosine receptor A2a = Adenosine receptor A2a (Homo sapiens, UniProt P29274); assay: Binding affinity to human A2A receptor
Adenosine receptor A2a, sequence (P29274 whole entry): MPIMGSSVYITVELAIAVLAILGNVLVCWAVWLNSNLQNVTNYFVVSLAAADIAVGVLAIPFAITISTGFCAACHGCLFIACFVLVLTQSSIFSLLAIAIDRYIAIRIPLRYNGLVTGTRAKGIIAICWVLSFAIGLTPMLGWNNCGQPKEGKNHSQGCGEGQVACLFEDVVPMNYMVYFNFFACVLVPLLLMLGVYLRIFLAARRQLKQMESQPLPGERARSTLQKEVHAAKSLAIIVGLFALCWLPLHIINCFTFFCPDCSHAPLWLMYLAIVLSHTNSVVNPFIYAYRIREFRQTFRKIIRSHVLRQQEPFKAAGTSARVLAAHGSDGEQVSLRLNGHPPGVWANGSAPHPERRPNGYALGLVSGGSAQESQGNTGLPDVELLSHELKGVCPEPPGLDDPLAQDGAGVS
Outline: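 Recombinant human A2A receptor was tested in an in-house radioligand competition binding assay. The value is reported as Ki.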

[17] = Plasma concentration in Sprague-Dawley rat at 3 mg/kg, po dosed 2 hrs before lipid challenge and measured at 4 hrs by lipid tolerance test; assay type: ADME, organism-based; design: dose 3 mg/kg, route oral; outline: as §5
[18] = Drug level in plasma of C57BL/6 mouse at 10 mg/kg, po after 3 hrs; assay type: ADME, organism-based; design: dose 10 mg/kg, route oral; outline: as §1
[19] = Half life in Beagle dog at 1 mg/kg, iv or 4 mg/kg, po; assay type: ADME, organism-based, Canis lupus familiaris; conditions: in vivo; outline: as §2
Zone of skin = assay: Drug level in skin of C57BL/6 mouse assessed as cis-4-((1-(5-(5-(trifluoromethyl)-1H-benzo[d]imidazol-2-yl)pyridin-2-yl)piperidin-4-yl)oxy)cyclohexanecarboxylic acid level at 10 mg/kg, po after 3 hrs; assay type: ADME, organism-based; design: dose 10 mg/kg, route oral; conditions: in vivo, read-out: Drug uptake; outline: as §1
[20] = Oral bioavailability in Sprague-Dawley rat at 2 mg/kg; assay type: ADME, organism-based; conditions: in vivo
Salmonella typhimurium [21] = assay: Induction of mutagenicity in Salmonella typhimurium TA98 assessed as increase in number of revertants in presence of metabolic activation; assay type: toxicity, organism-based; conditions: salmonella enterica subsp. enterica serovar typhimurium; outline: as §4

- concentration at 24 h [1]: < 10 nM
- concentration at 3 h [2]: 21600 nM
- IC50 [3]: > 10 µM
- bioavailability [4]: 126%
- AUC [5]: 1.94 µM·h
- solubility [6]: 167 µM (≈ 81.6 µg/mL)
- concentration [8]: 21 nM
- Vd [9]: 0.19 L/kg
- IC50 [10]: 0.023 µM
- concentration (Liver): 672 nM
- concentration at 24 h [11]: < 10 nM
- solubility [13]: 153 µM (≈ 74.7 µg/mL)
- concentration at 3 h [15]: 237 nM
- Ki (Adenosine receptor A2a): 4.6 µM
- concentration at 3 h [18]: 324 nM
- half-life [19]: 1.16 h
- concentration (Zone of skin): 46 nM
- bioavailability [20]: 8%
Compound: O=C(O)[C@H]1CC[C@H](OC2CCN(c3ccc(-c4nc5cc(C(F)(F)F)ccc5[nH]4)cn3)CC2)CC1
- Activity (Salmonella typhimurium [7]): Non-toxic
- inhibition in vivo at 1 mg/kg (Rattus norvegicus [12]): 80%
- inhibition in vivo at 3 mg/kg (Rattus norvegicus [14]): 80%
- Activity (Salmonella typhimurium [16]): Non-toxic
- concentration at 4 h [17]: 58 nM
- Activity (Salmonella typhimurium [21]): Non-toxic
